# TLR9-MyD88 inh = inhibitors of TLR9-MyD88 association in cells, primary screen, cell-based, CHO, BLA complementation, fluorescence; AID 504734, 2011; actives 0.21% (n = 340,000); CCF4 FRET ratio; inhibition, % at 4.98 µM;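 active = inhibition above the mean over all tested compounds plus 3 SD, cut at about 21% in these data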;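 note: 0% = DMSO only wells and 100% = clavulanate BLA inhibitor control wells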
# TLR4-MyD88 BLA = inhibitors of TLR4-MyD88 association in cells, primary screen, cell-based, HeLa CL3-4, BLA complementation, FRET ratio | actives 0.18% (n = 200,000) | inhibition, % at 8.4 µM | HeLa CL3-4 TLR4/MyD88 BLA complementation | Toll-like receptor 4 (Homo sapiens) + Myeloid differentiation primary response protein …; in the data active = inhibition above about 25%;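 note: 0% = vehicle and 100% = reference inhibitor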
# CHOP inh = inhibitors of CHOP promoter induction, primary screen, cell-based, unfolded protein response, luciferase reporter; CHO-K1 CHOP-promoter luciferase, tunicamycin-induced, 15-18 h; inhibition, % at 10 µM; actives 3.8% (n = 220,000); AID 2732, 2010;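 active = compounds that reduced the stress-induced luciferase reporter signal by more than about 70% of percent inhibition, limit read from the data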;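 note: 0% = tunicamycin plus vehicle and 100% = wells without tunicamycin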
# CHOP UPR activ = activators of apoptotic CHOP UPR arm, primary screen, cell-based, CHO-CHOP luciferase reporter, luminescence, uHTS. activation, % at 10 µM. UPR activation; percent of tunicamycin response over DMSO baseline. actives 0.34% (n = 330,000);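 active = at 10 µM dose, activation of 40% or more, normalized to positive control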;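 note: 100% = tunicamycin at 10 µg/mL and 0% = DMSO alone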
#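 Test system: CHO CHOP reporter cells. Input: 500 CHO-CHOP cells per well. Medium: F12 with 10% FBS. Technique: luciferase luminescence. Measure: percent activation relative to tunicamycin control. Dosing: 10 µM compound, 0.5% DMSO. Timing: 16-18 h cell attachment, then 6 h compound exposure, 37 °C.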
# XBP1 UPR activ = activators of adaptive XBP1 UPR arm, primary screen, cell-based, CHO-XBP1 luciferase reporter, luminescence, uHTS; IRE1-XBP1 UPR activation; percent of tunicamycin response, DMSO as zero; activation, % at 20 µM; actives 0.33% (n = 330,000); AID 463104, 2010;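 active = versus positive control, 20 µM dose yields 30% or more activation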;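 note: 100% = tunicamycin at 10 µg/mL and 0% = DMSO only wells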
#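 Material: CHO-XBP1 cells stably carrying IRE1-XBP1-driven luciferase reporter / Amount: 1000 cells per well / Compound: 20 µM, 1% DMSO / Times: 6 h treatment, 37 °C / Detection: luciferase luminescence / Measure: % activation of reporter signal versus tunicamycin and DMSO controls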
# NOD2 RIPK2 PPI = NOD2-RIPK2 binding disruptors in cells, primary screen, fluorescence, CHO cells, BLA complementation | Receptor-interacting serine/threonine-protein kinase 2 (Homo sapiens), O43353 | actives 0.38% (n = 360,000) | AID 624267, 2012 | inhibition, % at 4.98 µM | CCF4 ratio; in the data active = inhibition above about 21%;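 note: 0% = vehicle only and 100% = reference blocker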
# Starred values were filed as active, the others as inactive; / = no result given. Many of the other results were omitted from the sample, so hits are more common in it than they were.
SMILES,TLR9-MyD88 inh,TLR4-MyD88 BLA,CHOP inh,CHOP UPR activ,XBP1 UPR activ,NOD2 RIPK2 PPI
CCc1ccc(OCC(=O)NC(=S)Nc2cccc(CO)c2)c(Br)c1,8,-7,83*,2,1,-3
COc1ccc2nc(NC(=O)C3CCCN(S(=O)(=O)c4c(C)noc4C)C3)sc2c1 (stereo not drawn),1,4,75*,1,-4,-8
O=C(CCN1C(=O)CC1c1ccco1)N1CCOCC1 (stereo not drawn),/,/,/,/,/,0
Cc1ccc(-c2noc(CN3CCN(c4ccccc4F)CC3)n2)cc1,17,-6,74*,1,-1,-2
O=C(COC(=O)Cc1c(Cl)cccc1Cl)NCC1CCCO1 (stereo not drawn),-1,-15,-13,3,4,-4
COc1ccc([N+](=O)[O-])cc1NC(=O)C(C)N(C)Cc1ccc(Br)cc1 (stereo not drawn),3,-5,70*,-2,-4,2
COc1ccc(-c2nc3c(c(=O)[nH]c(=O)n3Cc3ccccc3)n2Cc2ccccc2)cc1,2,9,76*,7,6,-8
Cn1c(=O)c2ncn(CC(=O)Nc3cccc(-c4nc5ccccc5s4)c3)c2n(C)c1=O,-15,-5,82*,6,17,4
CC(C)c1cc(=O)oc2c3c4c(cc12)CCCN4CCC3,1,6,28,-1,1,7
O=C(CN(Cc1ccco1)C(=O)c1ccc(Cl)cc1)Nc1ccc(Cl)c(Cl)c1,1,-4,93*,2,0,-2
COc1ccc(-c2cc3c(nn2)-c2ccccc2C3=O)cc1,9,-8,78*,-5,-6,-3
O=C(Nc1ccccc1Sc1ccccc1)c1ccccc1,3,-9,92*,0,2,-8
Cc1ccc(-n2nnnc2-c2cnoc2-c2cccc(F)c2)cc1,-4,6,3,1,0,-2
CC(C)Cc1cc(C(C)(C)C)ccc1OC(=S)N(C)C,-9,/,/,0,-2,-13
c1ccc(-c2ccc3c(c2)NCCN3)cc1,14,/,-35,3,4,3
Cc1cccc(CN(CC(=O)N/N=C/c2cccs2)S(=O)(=O)c2ccc(Cl)cc2)c1,-1,-20,78*,-2,-4,-10
CN1CCN(c2oc(COc3ccc(-c4ccccc4)cc3)nc2C#N)CC1,-6,8,87*,0,0,-9
COc1ccc2c(c1)-c1c(ssc1=S)C(C)(C)N2,-6,-6,43,-2,5,-5
CCOC(=O)c1cc(-c2ccccc2)n(CC(=O)Nc2ccc(OC)cc2)c1C,1,0,75*,-2,-3,-17
Cc1cc(C(=O)COc2ccccc2C(N)=O)c(C)n1CC1CCCO1 (stereo not drawn),-10,5,46,6,-2,1
CCCc1sc(N/N=C/c2ccccn2)nc1-c1ccc(F)cc1,-8,0,87*,20,7,-12
Cc1ccc(/C=C/C(=O)c2ccccc(=O)c2O)c(C)c1,9,-12,77*,5,2,-9
O=C(Nc1ccncc1)C1CCC(CNS(=O)(=O)c2cccc3nsnc23)CC1 (stereo not drawn),17,/,12,1,0,-3
COc1ccccc1C(NC(=O)C1CCN(CCOc2ccc(Cl)cc2Cl)CC1)c1ccccn1 (stereo not drawn),/,/,/,/,/,2
CCCCCc1nc2sc3c(c2c(=O)n1NC(=O)c1ccc([N+](=O)[O-])cc1)CC(C)(C)OC3,7,-3,76*,1,-1,-2
SMILES,TLR9-MyD88 inh,TLR4-MyD88 BLA,CHOP inh,CHOP UPR activ,XBP1 UPR activ,NOD2 RIPK2 PPI
Cc1ccc2c(c1)NC(=O)C(CC(=O)NCCCN1CCN(c3cc(Cl)ccc3C)CC1)O2 (stereo not drawn),-5,-3,79*,1,-3,4
O=C1/C(=C/c2ccccn2)COc2ccccc21,3,23,-48,1,4,-10
CCOc1ccccc1N1CC(C(=O)Nc2cc(Cl)ccc2C)CC1=O (stereo not drawn),-1,/,/,2,-1,9
Cn1cccc1C(=O)NC(=O)COC(=O)CC12CC3CC(CC(Br)(C3)C1)C2,-2,-1,29,0,0,5
CCCCOc1ccc(CNn2c(C)nc3ccccc3c2=O)cc1,-3,4,81*,1,-2,3
C[C@@H]1CN([C@H](C)CO)C(=O)CCCn2nncc2CO[C@H]1CN(C)S(=O)(=O)c1ccc(Oc2ccccc2)cc1,4,/,/,/,/,-6
Cc1ccccc1-c1cc(-c2ccccc2O)n[nH]1,-1,-11,80*,5,1,-3
Cc1ccc(-c2noc(CSc3nnc(Cc4cccs4)n3-c3ccccc3)n2)cc1,-5,-8,61,0,-3,-3
CCCCCc1cc(=O)oc2c(C(CCN(CC)CC)c3cc(OC)c(OC)c(OC)c3)c(OC)cc(OC)c12 (stereo not drawn),9,/,71*,3,3,13
CC(C)CCSc1nc2c(c(=O)[nH]c(=O)n2C)n1CCc1ccccc1,-14,6,88*,0,7,2
O=C(CNc1ccc(F)cc1)N/N=C1\CCCc2ccccc21,-4,12,71*,-2,-3,0
CN1CCN(CC(O)c2ccccc2)CC1 (stereo not drawn),/,-2,80*,1,-3,/
CCn1nc(NS(=O)(=O)c2ccccc2[N+](=O)[O-])c2cc3ccc(C)cc3nc21,12,/,/,1,-4,-19
O=C1C2CC=CCC2C(=O)N1c1ccc(N2CCN(c3ccccn3)CC2)c([N+](=O)[O-])c1 (stereo not drawn),-12,-6,53,-1,2,-1
Cc1cccc(N=Cc2[nH]c3ccc(Br)c(Cl)c3c2O)c1,4,-22,90*,/,/,-19
COc1nc(Nc2cccc(C)c2)nc(N2CCCCC2)n1,-5,-1,71*,2,2,1
CCOc1ccc(NC(=O)CN2C(=O)NC(C)(c3ccc4c(c3)OCCCO4)C2=O)cc1OCC (stereo not drawn),0,/,/,/,/,1
C[C@H](CO)N1C[C@H](C)[C@H](CN(C)S(=O)(=O)c2cccs2)OCc2cnnn2CCCC1=O,-5,/,/,/,/,-6
CC1CCCC(C)N1/N=C/C=C/c1ccccc1[N+](=O)[O-] (stereo not drawn),-6,-2,71*,2,1,-4
CC(=O)Oc1c(Sc2ccccc2[N+](=O)[O-])c(C)nn1C(C)(C)C,9,-12,75*,-1,-2,0
CCc1nnc(NC(=O)Cn2nc(-c3ccccc3OC)ccc2=O)s1,9,-5,70*,-1,-1,9
Cc1cc(C)c(C)c(OCCCCn2cnc3ccccc3c2=O)c1,1,-8,91*,0,-1,2
